Data on 13 molecules can be found in ChEMBL document CHEMBL2010721, “Growth inhibition of Mycobacterium smegmatis by prodrugs of deoxyxylulose phosphate reducto-isomerase inhibitors, promising anti-mycobacterial agents” (Eur J Med Chem, 2012).

Each structure is given as a SMILES string. Values after ≈ are worked out from the molar mass of the structure shown. Active and inactive are the calls of the source.

In experiment [1] the target is T1, 1-deoxy-D-xylulose 5-phosphate reductoisomerase (Mycobacterium smegmatis (strain ATCC 700084 / mc(2)155)) (UniProt A0QVH7).
T1 sequence (whole entry): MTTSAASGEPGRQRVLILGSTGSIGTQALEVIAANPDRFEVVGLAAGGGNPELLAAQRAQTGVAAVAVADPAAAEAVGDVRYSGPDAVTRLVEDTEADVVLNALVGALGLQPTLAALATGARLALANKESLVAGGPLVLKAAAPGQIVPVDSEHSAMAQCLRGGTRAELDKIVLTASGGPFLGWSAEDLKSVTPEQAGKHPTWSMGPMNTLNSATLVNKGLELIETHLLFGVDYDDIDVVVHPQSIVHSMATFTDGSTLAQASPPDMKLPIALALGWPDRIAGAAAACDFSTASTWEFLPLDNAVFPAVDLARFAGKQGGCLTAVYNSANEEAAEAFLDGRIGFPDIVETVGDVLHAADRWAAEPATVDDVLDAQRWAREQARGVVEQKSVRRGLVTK
Nature of the experiment: Inhibition of Mycobacterium smegmatis DSM 43756 ATCC 19420 N-terminal his-tagged DXR expressed in XL1-blue Escherichia coli using NADPH and DXP as substrate at 1 uM […]. As to conditions: Mycolicibacterium smegmatis.

Experiment [2] has as its system Escherichia coli. The experiment can be described thus: Inhibition of Escherichia coli DXR at 1 uM.
Experiment [3] concerns Mycolicibacterium smegmatis. Nature of the experiment: Antimycobacterial activity against Mycobacterium smegmatis at 400 nmol/disc after 24 hrs by paper disc diffusion method. It counts as functional. Summed up:
(§1)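 M. smegmatis (grown at 37 °C) was spread from a tenfold-diluted overnight culture on agar plates containing yeast extract, malt extract, CaCO₃ and glucose. Compounds were dissolved at 100 mM in DMSO or water, and 4 µL was put on each 6 mm disc. Isoniazid was dissolved at 7.5 mM, and 2 µL was put on each disc. Inhibition zones were read after 24 h at 37 °C.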
Background: In agar diffusion tests the substance spreads into inoculated agar from a disc or well.

In experiment [4] the test system is Mycolicibacterium smegmatis. The experiment can be described thus: Antimycobacterial activity against Mycobacterium smegmatis assessed as viability at 250 uM after 15 mins by resazurin test. It counts as functional, organism-based. Summed up: (§2)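 A fresh M. smegmatis preculture was adjusted to McFarland 0.5. Then 0.2 mL went into 1.8 mL medium with inhibitor (final isoniazid 10–40 µM; other compound 250–1000 µM), shaken 24 h at 37 °C. Of this, 50 µL was added to 150 µL fresh medium, in duplicate, plus 0.01% resazurin. Plates were kept at 37 °C, and the blue-to-pink change was followed by eye for 12 h, with growth and sterile controls.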
(The colour change of resazurin is a common sign of viable cells or microbes.)

For experiment [5], the system named is Mycolicibacterium smegmatis. Nature of the experiment: Antimycobacterial activity against Mycobacterium smegmatis assessed as viability at 500 uM after 5 hrs by resazurin test. It counts as functional, organism-based. Summed up: as §2
In experiment [6] the test system is Mycolicibacterium smegmatis. Nature of the experiment: Antimycobacterial activity against Mycobacterium smegmatis. The experiment is classed as functional.
Experiment [7] concerns Escherichia coli. Nature of the experiment: Antimycobacterial activity against Escherichia coli at 400 nmol/disc after 24 hrs by paper disc diffusion method. It counts as functional, organism-based.
Experiment [8] addresses T2, 1-deoxy-D-xylulose 5-phosphate reductoisomerase (Mycobacterium smegmatis (strain ATCC 700084 / mc(2)155), UniProt A0QVH7).
T2 sequence (A0QVH7 whole entry): T1 sequence (whole entry)
The experiment can be described thus: Inhibition of Mycobacterium smegmatis DSM 43756 ATCC 19420 N-terminal his-tagged DXR expressed in XL1-blue Escherichia coli using NADPH and DXP as substrate preincubated for 2 mins […]. The arrangement: species or system Mycolicibacterium smegmatis. Summed up: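 N-terminal His-tagged M. smegmatis DXR, Ni²⁺-purified and kept in glycerol/NaCl buffer. Assay at 37 °C in 50 mM Tris/HCl pH 7.5 with 3 mM MgCl₂, 2 mM DTT, 0.15 mM NADPH and 0.5 mM DXP. Enzyme and inhibitor were preincubated 2 min with NADPH, then DXP started the reaction. Initial rates were read as A340 decrease. Inhibitor range was 0.1–0.6 or 0.2–2 µM. IC50 came from residual activity vs log concentration, mean of two determinations.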

Experiment [9] shares this target. Nature of the experiment: Inhibition of Mycobacterium smegmatis DXR. The arrangement: species or system Mycolicibacterium smegmatis. Summed up:
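His-tagged M. smegmatis DXR (N-terminal tag, expressed in E. coli, Ni2+ column purified) was pre-incubated with inhibitor and 0.15 mM NADPH for 2 min at 37 °C in 50 mM Tris/HCl pH 7.5, 3 mM MgCl2, 2 mM DTT. Reaction started with 0.5 mM DXP; initial rates from NADPH absorbance decrease at 340 nm. IC50 from residual activity versus log inhibitor concentration; mean of two independent determinations.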

For experiment [10], the system named is Mycolicibacterium smegmatis. The experiment can be described thus: Antimycobacterial activity against Mycobacterium smegmatis at 15 nmol/disc after 24 hrs by paper disc diffusion method. It counts as functional. A digest of the protocol: as §1
Experiment [11] concerns Mycolicibacterium smegmatis. Nature of the experiment: Antimycobacterial activity against Mycobacterium smegmatis assessed as viability at 10 uM after 1 hr by resazurin test. The experiment is classed as functional, organism-based. A digest of the protocol:
as §2

Experiment [12] concerns Mycolicibacterium smegmatis. Nature of the experiment: Antimycobacterial activity against Mycobacterium smegmatis assessed as viability at 20 uM after 5 to 12 hrs by resazurin test. It counts as functional, organism-based. Summed up:
as §2

Experiment [13] has as its system Mycobacterium tuberculosis. Nature of the experiment: Antimycobacterial activity against Mycobacterium tuberculosis. It counts as functional.

One may read the MIC as the smallest concentration in the dilution series that meets the test's criterion for growth inhibition. Higher therefore signals a need for much substance. As usually defined, the IC50 is the point on the concentration scale where inhibition reaches its midpoint. Lower therefore signals higher potency.

As for `CCCC(=O)OCOP(=O)(CCCC(=O)N(C)O)OCOC(=O)CCC`, the inhibition result (in [1]; in the experiment on Escherichia coli [2]) was “inactive” each time. Also, the “diameter of the inhibition zone (DIZ)” value in experiment [3] is 23 mm. The “growth inhibition (GI)” value (in [4]; in the experiment on Escherichia coli [7]) was “inactive” each time. Further, in experiment [5], the “growth inhibition (GI)” value is “Active”. In experiment [6], this molecule had an MIC of 250 µM (≈ 99.3 µg/mL).
Molecule `CC(=O)N(O)CCCP(=O)(O)O` [FR-900098] gave an IC50 in experiment [8] of 320 nM. Also, the “growth inhibition (GI)” value in experiment [3] was “inactive”.
Regarding `O=C(CCCP(=O)(OCOC(=O)c1ccccc1)OCOC(=O)c1ccccc1)NO`, the “growth inhibition (GI)” value (in experiment [3]; in the experiment with Escherichia coli [7]) was “inactive” in each case.
As to `CCCC(=O)OCOP(=O)(CCCC(=O)NO)OCOC(=O)CCC`, the “growth inhibition (GI)” value (in experiment [3]; in the experiment with Escherichia coli [7]) was “inactive” throughout.
On to `O=CN(O)CCCP(=O)(O)O` [FOSMIDOMYCIN], for which the results for the IC50 in [9] and in experiment [8] were 80 nM and 510 nM, respectively. The “growth inhibition (GI)” value in experiment [3] was “inactive”.
With `NNC(=O)c1ccncc1` [ISONIAZID], the “diameter of the inhibition zone (DIZ)” value in [10] stood at 29 mm. The “growth inhibition (GI)” value in experiment [11] and in experiment [12] was “inactive” each time. The MIC in experiment [6] came to 10 µM (≈ 1.37 µg/mL); in [13], 7 µg/mL (≈ 51 µM).
`O=C(CCCP(=O)(O)O)NO` displayed a 50% inhibitory concentration (IC50) in experiment [8] of 1480 nM. Also, the “growth inhibition (GI)” value in experiment [3] was “inactive”.
Turning to `CCCC(=O)OCOP(=O)(CCCN(O)C(C)=O)OCOC(=O)CCC`, the inhibition result (in experiment [1]; in the experiment on Escherichia coli [2]) was “inactive” each time. In addition, the “growth inhibition (GI)” value (in experiment [3]; in the experiment on Escherichia coli [7]) was “inactive” each time.
With `CN(O)C(=O)CCCP(=O)(OCOC(=O)c1ccccc1)OCOC(=O)c1ccccc1`, in [3], the “diameter of the inhibition zone (DIZ)” value is given as 11 mm. The lowest concentration to inhibit growth in experiment [13] (MIC) was 25 µg/mL (≈ 53.7 µM). Further, in the experiment on Escherichia coli [7], the “growth inhibition (GI)” value was “inactive”.
For the molecule `CC(C)(C)C(=O)OCOP(=O)(CCCC(=O)NO)OCOC(=O)C(C)(C)C`, the “growth inhibition (GI)” value (in experiment [3]; in the experiment with Escherichia coli [7]) was “inactive” each time.
For the molecule `CN(O)C(=O)CCCP(=O)(O)O`, it took 410 nM to reach half-maximal inhibition in [8] (IC50). In addition, the “growth inhibition (GI)” value in experiment [3] is “inactive”.
As to `CCCC(=O)OCOP(=O)(CCCN(O)C=O)OCOC(=O)CCC`, the “growth inhibition (GI)” value (in experiment [3]; in the experiment on Escherichia coli [7]) was “inactive” in each case.
As for `CN(O)C(=O)CCCP(=O)(OCOC(=O)C(C)(C)C)OCOC(=O)C(C)(C)C`, in experiment [3], the “diameter of the inhibition zone (DIZ)” value came to 15 mm. Also, the lowest concentration to inhibit growth in [13] (MIC) was 50 µg/mL (≈ 118 µM). Moreover, in the experiment with Escherichia coli [7], the “growth inhibition (GI)” value is “inactive”.
